A selection: hits, their analogues and other compounds. The true share with any hit is near 2.2%.
eIF4E 4G PPI: eIF4E–eIF4G protein interaction inhibitors, primary screen, biochemical, uHTS, TR-FRET, eIF4GI fragment; TR-FRET eIF4E-eIF4GI(517-606) binding, 2 h; inhibition, % at 21.7 µM; 220,000 tested, 0.37% active; AID 782, 2007;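 active = inhibition above about 30%, limit read from the data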
PERK inhibitor: block of dimerizer-induced PERK translation repression, primary screen, PERK inhibitor project, CHO PERK-DD cells, SEAP luminescence, HTS; 220,000 tested, 0.17% active; CHO PERK-DD fusion, SEAP luminescence translation reporter; inhibition, % at 5.6 µM; Eukaryotic translation initiation factor 2-alpha kinase 3 (Homo sapiens), Q9NZJ5;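 active = inhibition above the mean inhibition of all tested compounds plus 3 SD, set separately per screening campaign, cut at about 2.9% in these data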;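 also: PERK kinase domain activated by AP20187 dimerizer at 100 nM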
Hck Nef HTS: inhibitors of Nef-activated human Hck kinase, primary screen, biochemical, Z-Lyte FRET, 384-well, Hck-YEEI | Tyrosine-protein kinase HCK (Homo sapiens), P08631 | Recombinant Hck-YEEI plus Nef, Z-Lyte FRET kinase assay | inhibition, % at 20 µM | 220,000 tested, 0.68% active;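 active = Hck-Nef kinase inhibition above about 50%, limit read from the data; inactive = inhibition below that limit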
Target sequence (P08631 whole entry, looked up): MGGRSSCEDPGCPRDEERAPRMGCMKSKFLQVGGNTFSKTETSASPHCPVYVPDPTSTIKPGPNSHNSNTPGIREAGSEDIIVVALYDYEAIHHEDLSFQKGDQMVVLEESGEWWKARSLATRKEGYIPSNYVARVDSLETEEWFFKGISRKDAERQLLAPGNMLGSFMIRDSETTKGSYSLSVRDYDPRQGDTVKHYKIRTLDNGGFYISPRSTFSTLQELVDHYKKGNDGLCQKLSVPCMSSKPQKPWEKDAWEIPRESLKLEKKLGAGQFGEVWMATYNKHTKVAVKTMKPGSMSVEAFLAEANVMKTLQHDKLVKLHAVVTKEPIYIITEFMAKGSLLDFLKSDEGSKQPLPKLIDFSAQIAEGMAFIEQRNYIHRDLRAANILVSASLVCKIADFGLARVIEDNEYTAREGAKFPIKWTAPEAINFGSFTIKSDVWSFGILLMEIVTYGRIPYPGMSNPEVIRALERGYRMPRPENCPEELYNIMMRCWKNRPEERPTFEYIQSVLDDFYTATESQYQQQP
p97 ATPase inh: inhibitors of human p97 ATPase, primary screen, biochemical. recombinant p97 ATPase, Kinase-Glo ATP luminescence, 3 h. inhibition, % at 8 µM. 220,000 tested, 0.42% active. AID 1481, 2009; in the data active = inhibition above about 15%
14-3-3 Bad inh: inhibitors of 14-3-3 zeta/Bad binding, primary screen, biochemical, TR-FRET, bovine 14-3-3 zeta; TR-FRET 14-3-3zeta/Dy647-pBad peptide displacement, 1 h; inhibition, % at 21.7 µM; 220,000 tested, 0.71% active; AID 781, 2007;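 active = inhibition above about 70%, limit read from the data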
Biofilm kill mix: clotrimazole potentiators killing C. albicans biofilm, primary screen, 4-compound mixtures | C. albicans biofilm persisters + clotrimazole, fluorescence viability; primary screen in compound mixtures of four per well | inhibition, % at 7.6 µM | 120,000 tested, 0.02% active | AID 1242, 2008;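 active = inhibition above 30.3% in the primary screen of four-compound pools, then above 30% when the compound was retested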;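 also: compounds exposed to preformed 24 h biofilms for 48 h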
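Test system: C. albicans CAF4-2 wild-type biofilms; buffer or medium: RPMI/MOPS medium, pH 7.0; schedule: 24 h biofilm formation, then 48 h compound exposure, 37 °C; detection: Alamar Blue fluorescence; measure: percent inhibition of biofilm viability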
Hck-Nef confirm: retest of Hck:Nef kinase inhibitor hits, confirmation, biochemical, Z-Lyte FRET, 384-well, p-Tyr peptide counterscreen; AID 463188, 2010; calls only at 10 µM; shares compounds with Hck Nef HTS; 1,300 tested, 28% active; Recombinant Hck-YEEI:Nef, Z-Lyte FRET kinase assay;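 active = average inhibition of at least 50%, with Z-scores no higher than 3 in both the phospho-tyrosine peptide and fluorescence counterscreens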
Numbers stand for hits; i = inactive; nt = no result given; + = active, no number; [ ] = another dose, or the depositor's remark.

SMILES	eIF4E 4G PPI	PERK inhibitor	Hck Nef HTS	p97 ATPase inh	14-3-3 Bad inh	Biofilm kill mix	Hck-Nef confirm
O=C(CCN1CCN(c2ccccc2)CC1)N/N=C/c1ccc(O)c(O)c1O	i	i	53.5	i	i	i	i
O=C(Nc1ccccc1N1CCCCC1)c1ccc(-c2cccc(Cl)c2)o1	i	i	i	i	i	i	nt
O=C(CN1C(=O)COc2ccc(S(=O)(=O)N3CCCC3)cc21)NCc1ccccn1	i	i	i	i	i	i	nt
COc1ccc(CNC(=O)Nc2ccc(C)cc2)cc1	i	i	i	i	i	nt	nt
N#C/C(=C\c1ccc(OC(=O)c2ccc(Cl)s2)cc1)c1nc2ccccc2[nH]1	i	i	56	i	i	i	+
Cc1cc(-c2nc3cccnc3s2)ccc1NS(=O)(=O)c1cccs1	i	i	94.6	i	i	i	i
COc1ccc(C(=O)Nc2ccc(O)c3c(=O)cc(-c4cccc(Cl)c4)oc23)cc1	i	nt	83	nt	i	i	i
CCc1cc(=S)n2c([nH]c3ccccc32)c1C#N	i	i	71.3	i	i	i	i
CC(C)Cc1csc(NC(=O)C(C)C)c1C(=O)O	i	i	i	i	i	i	nt
Cc1nc2ccsc2c(=O)n1-c1ccc(Cl)cc1	i	i	i	i	i	i	nt
O=C(Cc1c[nH]c2ccccc12)NNC(=O)c1ccccc1	i	i	i	i	i	i	nt
S=c1[nH]nc(-c2cccc(Cl)c2)n1/N=C/c1ccc(-c2ccccc2Br)o1	i	i	57.8	i	i	i	i
CC(C)NC(=S)NC(=O)/C=C/c1ccc(F)cc1	i	i	i	i	i	i	nt
COc1ccc(CN2C(=O)c3c(c(C)n(C)c3C)C2C(=O)NC2CCC(C)CC2)cc1 (stereo not drawn)	i	i	i	i	i	i	nt
O=C(Oc1ccc2ccc(=O)oc2c1)C1CCCCC1	i	i	66.9	i	i	i	i
COc1ccc(CNC(=O)C(c2ccco2)N(C(=O)c2ccccn2)c2ccccc2)cc1 (stereo not drawn)	i	i	i	i	i	i	nt
C=CCn1c(=N)c(C(=O)NCCCOC)cc2c(=O)n3cccc(C)c3nc21	i	i	199.6	i	i	nt	nt
O=C(O)CCCNC(=O)Nc1ccccc1	i	i	i	i	i	i	nt
COCCN(C(=S)Nc1ccc(Cl)cc1OC)C1CCN(C(C)=O)CC1	i	i	i	i	i	i	nt
C/C(=N\O)C(C)(C)Nc1cccc(Br)c1	i	i	i	i	i	i	nt
COc1ccc(CCNc2ccc(C(CC(N)=O)NC(=O)Cc3ccc(Br)cc3)cc2[N+](=O)[O-])cc1 (stereo not drawn)	i	nt	57.2	nt	i	i	i
Cc1cccc2sc(NS(C)(=O)=O)nc12	i	i	i	i	i	i	nt
Clc1ccc(-c2csc(N/N=C/c3ccco3)n2)cc1	i	i	i	i	i	i	nt
COc1ccc(OCC(=O)Nc2ccc(NC(=O)c3cccs3)c(OC)c2)cc1	i	i	i	i	i	i	nt
COc1cc2oc(-c3ccc(O)cc3)cc(=O)c2c(O)c1OC	58.3	nt	89.1	nt	i	i	+
SMILES	eIF4E 4G PPI	PERK inhibitor	Hck Nef HTS	p97 ATPase inh	14-3-3 Bad inh	Biofilm kill mix	Hck-Nef confirm
COC(C)(C)c1cc(C(C)(C)C)nc(N)n1	nt	i	102.2	i	nt	nt	i
CC1=NOC(=O)/C1=C\c1ccc(-c2ccccc2Br)o1	i	i	51.7	i	i	i	i
COCCN1C(=O)C(=O)/C(=C(/O)c2ccc(S(=O)(=O)N3CCOCC3)cc2)C1c1cccc(Cl)c1 (stereo not drawn)	i	i	i	i	i	i	nt
COc1cc2nc(C3CCC3)nc(N3CCN(c4ccccc4OC)CC3)c2cc1OC	i	i	i	i	i	i	nt
O=c1oc2c3c4c(cc2c2c1CCC2)OCCN4CCC3	i	i	96.9	i	i	nt	nt
O=C(Nc1cccc(C(=O)N2CCN(c3cccc(Cl)c3)CC2)c1)c1ccccc1	i	i	i	i	i	i	nt
CN1CCC(N(C)CC(=O)Nc2ccccc2N2CCOCC2)CC1	i	i	i	i	79	nt	nt
Nc1nc(C(F)(F)F)c(Br)c(=O)n1N	i	i	i	i	i	i	nt
COc1ccccc1N(CC(=O)N/N=C/c1ccc(C(=O)O)cc1)S(=O)(=O)c1ccc(C)cc1	i	i	i	i	i	i	nt
CCc1ccc2nc(NC(=O)c3ccc(N4C(=O)CCC4=O)cc3)sc2c1	i	i	i	i	i	i	nt
Nc1ccc2nc(-c3cc(Cl)c(N)c(Cl)c3)[nH]c2c1	39.2[fluorescence artefact?]	i	i	i	i	i	nt
COc1ccc(-n2c(NC(=O)c3ccc(Br)o3)c(C#N)c3nc4ccccc4nc32)cc1	i	i	i	i	i	nt	nt
COc1nc(NCCO)nc(Nc2ccccc2F)n1	i	i	i	i	i	i	nt
Cc1ccc(Nc2nc(Cl)nc(N(C)C#N)n2)cc1	i	i	i	21	i	nt	nt
COc1ccc(-c2noc(CSc3nc(-c4ccccc4)cc(=O)[nH]3)n2)cc1OC	nt	i	54	i	nt	nt	i
COc1ccc2nc(C)cc(SCC(=O)N/N=C/c3cccc4ccccc34)c2c1	i	i	91.3	i	i	nt	i
CCC(C)n1c(=N)c(C#N)cc2c(=O)n3cc(C)ccc3nc21 (stereo not drawn)	i	i	i	i	i	i	nt
CCCc1cc(-c2[nH]ncc2-c2ccc3c(c2)OCCCO3)c(O)cc1O	i	i	74	i	i	nt	+
Cc1c2c(n3c(nc4ccccc43)c1C#N)N(CCN(C)C)CC2	i	i	55.0	i	i	i	i
CCN(CC)S(=O)(=O)c1cc(NC(=O)Cn2ncc(Cl)c(Cl)c2=O)ccc1C	i	i	74	i	i	i	nt
CCOc1cc(CNc2ccc(O)cc2)cc(Br)c1OCc1ccccc1F	i	i	i	i	i	nt	nt
C/C(CC(=O)NC1CCCCCC1)=N\NC(=O)c1cnccn1	i	i	i	i	i	i	nt

Screening results (PubChem BioAssay)
